# Screens (PubChem)
# The list is not random: actives were taken first. Their share in the collection is about 5.9%.
# Measles CPE: compounds protecting cells from measles virus cytopathic effect, primary screen, measles RdRp inhibitor project, single point, MLSMR library, absorbance; Measles virus-infected cells, CPE protection; protection (pct of control), % at 4 µM; 1.5% of 140,000 active; in the data active means protection mostly above about 24%, no sharp cut-off; inactive means mostly below about 26%
# Rev-RRE block: HIV-1 Rev-RRE binding inhibitors, primary screen, biochemical, FRET, protein-RNA interaction | inhibition, % at 8 µM | P05866 | Rev peptide-RRE RNA binding | 0.79% of 97,000 active;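 active means inhibition above the screen-wide mean plus 3 SD, cut at about 35% in these data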
#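 Probe or stimulus: fluorescein-Rev peptide as binding partner; assay system: Cy5-tagged RRE RNA duplex with fluorescein-tagged Rev peptide; timing: 5 min compound–RNA preincubation, then 15 min with peptide, 25 °C; medium: HEPES pH 7.5 buffer with KCl, MgCl2, NaCl and EDTA; signal: fluorescein-to-Cy5 FRET, 480 nm excitation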
# Pyk2 oligo antag: antagonists of Pyk2 self-association, primary screen, Q293 cells, FERM NanoBiT luminescence, HTS | stronger effect = lower value | z-score (the deposit names both 25 µM and 10 µM) | Protein-tyrosine kinase 2-beta (Homo sapiens), Q14289 | 0.83% of 99,000 active | AID 1347419, 2020;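 active means Z-score of -3 or lower, scaled per plate to the spread of control and sample wells; inactive means z-score above -3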;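 further: negative z-score means lost luminescence so less FERM oligomerization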
# DAT uptake mod: changed hDAT dopamine uptake under cocaine IC80, either direction, primary screen, cocaine antagonist project, cell-based, LLC-PK1 hDAT, [14C]-dopamine uptake, MLSMR; Sodium-dependent dopamine transporter (Homo sapiens), Q01959; LLC-PK1 hDAT cells, [14C]-dopamine uptake with cocaine IC80; actives deviate in either direction; B-score at 10 µM; 1.3% of 110,000 active; AID 449768, 2010;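 active means Z score or B-score, a plate-position-corrected score, falls beyond the plate's 99.7% confidence bounds, in either direction; inactive means both scores lie inside the 99.7% bounds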
# Phagocyt inh: inhibitors of macrophage phagocytosis, primary screen, imaging, J774A.1 cells, IgG beads. 0.07% of 110,000 active. AID 1029, 2008. inhibition, % at 5 µM. J774A.1 macrophage IgG-bead phagocytosis;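 active means inhibition above the mean of the plate negative controls plus 5 SD, cut at about 13% in these data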;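 further: phagocytic index as fraction of beads internalized from green versus red external bead signal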
# Cav32 inh: Cav3.2 calcium influx blockers – cell-based, Fluo-4 calcium fluorescence, FDSS, MLSMR library, primary screen; Cav3.2-expressing cells; stronger effect = lower value; B-score at 10 µM; 4% of 100,000 active; AID 449739, 2010;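 active means single-dose well whose peak fluorescence ratio is a statistical outlier from its plate by either plate-standardised score or position-corrected B-score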
# Hits are given with their value; - = inactive; . = no result shown; [ ] = dose if it differs, or a comment.
SMILES,Measles CPE,Rev-RRE block,Pyk2 oligo antag,DAT uptake mod,Phagocyt inh,Cav32 inh
Cc1ccc(-c2cc(C(F)F)n3ncc(C(=O)N4CCN(c5ccccn5)CC4)c3n2)cc1,-,-,.,-,-,-5.3
Cc1ccc(S(=O)(=O)c2c(N)n(NC(=O)c3ccccc3C)c3nc4ccccc4nc23)cc1,-,-,-,-,-,.
CCc1cc2c(nc1CC)CCN(CC/C(C)=N/O[C@@H](C)c1cc(-c3c(C)cc(C)cc3C)no1)C2,25,.,.,.,.,.
O=C1NC[C@H](c2ccccc2)N(CCc2cccc3ccccc23)C1=O,.,.,.,-,.,-
CCC1CCCCN1CCCNC(=O)c1cn(CC(C)C)c(=O)c2cc(OC)c(OC)cc12 (configuration not stated),-,-,-,-7.2,-,-
C=CCn1c(=O)c2ccccc2n2c(SCc3cc(=O)n4ccsc4n3)nnc12,66,-,-,2.8,-,-
CCOc1ccc(N=C2NC(=O)S/C2=C\c2ccc(N(C)C)cc2)cc1,-,118[fluorescence artefact?],-,.,-,.
CC(=O)N1N=C(C)CC1c1ccc(O)cc1 (configuration not stated),-,.,.,.,-,.
O=C1c2cnc3nc(SCc4ccc(Cl)cc4)nn3c2CC2c3ccccc3CCN12 (configuration not stated),-,-,-,-,-,-6.3
CCN(CC)C(=O)C(=O)N/N=C/c1cccs1,-,-,-,-,.,-
N/C(Cc1ccc([N+](=O)[O-])cc1)=N\OC(=O)c1ccc2ccccc2c1,-,-,-,-,-,-
N/C(=N\OS(=O)(=O)c1ccc(Br)cc1)c1ccncc1,-,-,-,-,-,-
Cc1cccc(C(=O)O/N=C(\N)Cc2ccc([N+](=O)[O-])cc2)c1,-,-,-,-,-,-4.49
Cc1nnc(-c2ccccc2)c(=O)n1/N=C/c1c(O)ccc2ccccc12,-,130[fluorescence artefact?],-,-,.,-
CC(C)=CC[N+]1(C)CCCCC1,-,.,.,.,-,.
COc1ccc(-c2nsc3c(SCC(=O)Nc4cc(C)ccc4C)ncnc23)cc1,-,-,.,-,.,-
COc1ccc(C)cc1NC(=O)C(Sc1nnc(-c2ccncc2)n1-c1ccc(Cl)cc1)c1ccccc1 (configuration not stated),-,.,.,.,-,.
CC(NC(=O)OCc1ccccc1)C(=O)Oc1cc2oc(=O)cc(-c3ccccc3)c2cc1Cl (configuration not stated),29,.,.,.,-,.
COc1ccc(NC(=O)CSc2nc3c(c(=O)n2-c2ccccc2OC)SCC3)cc1,-,-,.,-,-,-
O=C(c1cccc(Cl)c1)N(Cc1cccs1)C1CCS(=O)(=O)C1 (configuration not stated),-,-,-,-,-,-
Cc1ccc(C(c2nnnn2C2CCCC2)N2CCN(c3nc4ccccc4s3)CC2)cc1 (configuration not stated),.,-,-,-,.,-8.1
N#Cc1nc(COc2ccccc2F)oc1NCCc1ccccc1,-,-,-,.,-,.
Clc1ccc(OCc2nnc3n2N=C(c2ccc4c(c2)OCCO4)CS3)c(Cl)c1,-,.,-,-,-,-
COc1ccc(C(=O)n2cc(C(=O)c3cc(C)ccc3O)cn2)cc1OC,-,.,.,.,-,.
NC(=O)C(c1ccc(Cl)cc1)c1ccc(Sc2ccc(Cl)cc2)nn1 (configuration not stated),-,-,-,-,-,-4.3
SMILES,Measles CPE,Rev-RRE block,Pyk2 oligo antag,DAT uptake mod,Phagocyt inh,Cav32 inh
CC(C)CCNC(=O)CCCOc1ccccc1,45,-,-,-,-,-
COC(=O)COc1ccc(S(=O)(=O)N2CCN(c3ccccc3F)CC2)cc1C,27,-,-,-,-,-
COc1ccccc1N1CCN(CC(=O)Nc2ccc(Cl)c(C(F)(F)F)c2)CC1,-,-,-,-,.,-4.16
CCn1cc(SCC(=O)NCc2ccc3c(c2)OCO3)c2ccccc21,-,.,.,-,-,-3.9
CNc1nc(SCc2ccc(C)cc2)nc2c1CCCC2,57,-,-,-,.,-6
COc1ccc(NC(=O)CSc2nc(C)c3c(c2C#N)CCCC3)cc1,-,-,-,-,-,-
Cc1cc(NS(=O)(=O)c2ccc(NC(=S)NC(=O)c3ccc(C(C)(C)C)cc3)cc2)no1,-,.,.,.,-,.
c1cncc(-c2nc(Oc3ccc(-c4nnco4)cc3)c3c4c(sc3n2)CCCC4)c1,.,.,.,.,-,.
CCC(C)n1cnc2c(c1=O)c1nc3ccccc3nc1n2Cc1ccc2c(c1)OCO2 (configuration not stated),-,-,.,4.1,-,-
CN(Cc1ccccc1)c1oc(COc2ccccc2F)nc1C#N,-,-,.,-,-,-4.5
C=CCn1c(COc2ccc(Cl)cc2)nnc1SCC(=O)NCC(=O)OCC,-,-,-,-,-,-
O/N=C/c1ccc(-c2cc(Cl)ccc2Cl)o1,43,.,.,.,-,.
COc1ccc(NC(C)=O)cc1CNC(=O)COc1c(C)c(C)cc(C)c1C,-,.,-,.,-,.
CCNc1nc(NC(C)C)nc(Oc2ccc(/C=N/O)cc2)n1,-,-,-,-,.,-
Cc1ccc(CNC(=O)C2CC(c3cccc(F)c3)=NO2)cc1 (configuration not stated),.,.,.,-,.,-
CS(=O)(=O)N1CCN(C(=O)C2c3ccccc3Oc3ccccc32)CC1,67,-,-,-,-,-
COc1ccc(-n2c(Cc3cccn3C)nnc2SCC(=O)N2CCCc3ccccc32)cc1,-,-,-,-,-,-
CN(C)c1cccc(C(=O)n2cc(C(=O)c3cc(F)ccc3O)cn2)c1,-,-,-,-,-,-3.93
CCC(=O)N1CCN(CCN=CC2=C(O)CC(c3ccc(OC)cc3)CC2=O)CC1 (configuration not stated),-,.,.,.,-,.
COc1ccc(OCc2nnc(SCC(=O)N3CCCc4ccccc43)n2-c2ccc(C)cc2)cc1,-,-,-,-,-,-8.2
CCOc1cc(C=O)ccc1OS(=O)(=O)c1ccc(NC(C)=O)cc1,-,.,.,.,-,.
N#Cc1nc(COc2ccccc2)oc1N1CCN(c2cccc(Cl)c2)CC1,-,-,-,-,-,-
COc1cc(F)c(C(=O)NC(C)(C)CO)cc1OC,.,.,.,-,.,-
Cc1nc(-c2cccc(NS(=O)(=O)c3cccc4ccccc34)c2)cs1,-,-,-,3.5,-,-
Cc1nc(NC(=O)CSc2nc3cccnc3n2Cc2ccccc2)sc1C,-,-,-,-,-,-
